ChEMBL document CHEMBL1932931, “Analogues of doxanthrine reveal differences between the dopamine D1 receptor binding properties of chromanoisoquinolines and hexahydrobenzo[a]phenanthridines” (Eur J Med Chem, 2012)

Tests used:
D(2) dopamine receptor = D(2) dopamine receptor (Homo sapiens, UniProt P14416); assay: Binding affinity to dopamine D2 receptor
[1] = Selectivity ratio of Ki for dopamine D1 receptor to Ki for dopamine D2 receptor
[2] = Displacement of [3H]SCH-23390 from dopamine D1-like receptor in porcine striatal homogenates after 30 mins by scintillation counting; format: tissue-based, Sus scrofa
In short: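 Fresh porcine striatum was homogenized in 20 mM Hepes/0.32 M sucrose (pH 7.4), and the P2 membrane pellet was washed in 50 mM Tris (pH 7.4) and stored at -80 °C. Incubation was 30 min at 37 °C, then filtration and scintillation counting. Values are means ± SEM of 4-11 independent experiments.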

[3] = Displacement of [3H]spiperone from dopamine D2-like receptor in porcine striatal homogenates after 30 mins by scintillation counting; format: tissue-based, Sus scrofa
Sus scrofa = organism: Sus scrofa; assay: Selectivity ratio of Ki for dopamine D2-like receptor in porcine striatal homogenates to Ki for dopamine D1-like receptor in porcine striatal homogenates; format: tissue-based

D(2) dopamine receptor, sequence (P14416 whole entry): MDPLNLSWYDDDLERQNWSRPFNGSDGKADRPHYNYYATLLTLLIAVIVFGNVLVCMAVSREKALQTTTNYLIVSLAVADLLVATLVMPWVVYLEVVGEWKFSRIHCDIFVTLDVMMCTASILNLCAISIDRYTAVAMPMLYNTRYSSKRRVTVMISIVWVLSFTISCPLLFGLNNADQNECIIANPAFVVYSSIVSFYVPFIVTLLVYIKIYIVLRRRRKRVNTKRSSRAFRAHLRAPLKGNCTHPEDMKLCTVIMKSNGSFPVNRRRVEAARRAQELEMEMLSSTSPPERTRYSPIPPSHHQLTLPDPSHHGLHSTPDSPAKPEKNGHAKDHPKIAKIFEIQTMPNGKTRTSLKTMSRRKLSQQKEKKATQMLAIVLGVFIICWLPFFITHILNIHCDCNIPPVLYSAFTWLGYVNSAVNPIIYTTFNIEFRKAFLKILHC

| SMILES | Ki (D(2) dopamine receptor) | Ratio Ki [1] | Ki [2] | Ki [3] | Ratio Ki (Sus scrofa) |
| --- | --- | --- | --- | --- | --- |
| CCc1ccc2c(c1)[C@@H]1c3cc(O)c(O)cc3CC[C@H]1NC2 | 420 nM | 14.5 | – | – | – |
| CN1CCc2cc(Cl)c(O)cc2[C@@H](c2ccccc2)C1 | – | – | 0.46 nM | – | – |
| Cc1ccc2c(c1)[C@@H]1c3cc(O)c(O)cc3CC[C@H]1NC2 | – | 34.7 | – | – | – |
| Cc1ccc2c(c1)[C@@H]1c3cc(O)c(O)cc3OC[C@H]1NC2 (racemic) | – | – | 150 nM | 6800 nM | 55 |
| CCc1ccc2c(c1)[C@@H]1c3cc(O)c(O)cc3OC[C@H]1NC2 (racemic) | – | – | 180 nM | 6400 nM | 49 |
| Oc1cc2c(cc1O)[C@H]1c3cc(F)ccc3CN[C@@H]1CO2 (racemic) | – | – | 110 nM | 740 nM | 8.5 |
| Oc1cc2c(cc1O)[C@H]1c3cc(C(F)(F)F)ccc3CN[C@@H]1CO2 (racemic) | – | – | 570 nM | 6900 nM | 14 |
| Oc1cc2c(cc1O)[C@H]1c3ccccc3CN[C@@H]1CS2 (racemic) | – | – | 200 nM | 2500 nM | 15 |
